Measurements: ChEMBL document CHEMBL1146361, “Studies on acyclic pyrimidines as inhibitors of mycobacteria” (Bioorg Med Chem, 2007)
Active and inactive are the calls of the source. The calls are words filed in the database; no cut-off is given here.

test system: Enterococcus faecalis; experiment: Antibacterial activity against Enterococcus faecalis up to 100 ug/ml after 16 to 20 hrs by broth microdilution method; assay type: functional, organism-based; conditions: not given

Row | SMILES | Activity
1 | [N-]=[N+]=NC(CBr)c1cn(COCCO)c(=O)[nH]c1=O (stereo not drawn) | inactive
2 | Cc1cn(COCCO)c(=O)[nH]c1=O | inactive
3 | CCCCCCCCCCC#Cc1cn(COCCO)c(=O)n(C#CCCCCCCCCCC)c1=O | inactive
4 | O=c1[nH]c(=O)n(COCCO)cc1F | inactive
5 | O=c1[nH]c(=O)n(COCCO)cc1I | inactive
6 | O=c1ccn(COCCO)c(=O)[nH]1 | inactive
7 | O=c1[nH]c(=O)n(COC(CO)CO)cc1I [IODACYCLUR] | inactive
8 | [N-]=[N+]=NC(CCl)c1cn(COC(CO)CO)c(=O)[nH]c1=O (stereo not drawn) | inactive
9 | O=c1[nH]c(=O)n(COCCO)cc1Br | inactive
10 | O=c1[nH]c(=O)n(COCCO)cc1[N+](=O)[O-] | inactive

test system: HepG2; experiment: Toxicity against HepG2 cells; assay type: functional, cell-based; conditions: Homo sapiens

Row | SMILES | Activity
11 | [N-]=[N+]=NC(CBr)c1cn(COCCO)c(=O)[nH]c1=O (stereo not drawn) | Not toxic

test system: Escherichia coli; experiment: Antibacterial activity against Escherichia coli up to 100 ug/ml after 16 to 20 hrs by broth microdilution method; assay type: functional, organism-based; conditions: not given

Row | SMILES | Activity
12 | [N-]=[N+]=NC(CBr)c1cn(COCCO)c(=O)[nH]c1=O (stereo not drawn) | inactive
13 | Cc1cn(COCCO)c(=O)[nH]c1=O | inactive
14 | CCCCCCCCCCC#Cc1cn(COCCO)c(=O)n(C#CCCCCCCCCCC)c1=O | inactive
15 | O=c1[nH]c(=O)n(COCCO)cc1F | inactive
16 | O=c1[nH]c(=O)n(COCCO)cc1I | inactive
17 | O=c1ccn(COCCO)c(=O)[nH]1 | inactive
18 | O=c1[nH]c(=O)n(COC(CO)CO)cc1I [IODACYCLUR] | inactive
19 | [N-]=[N+]=NC(CCl)c1cn(COC(CO)CO)c(=O)[nH]c1=O (stereo not drawn) | inactive
20 | O=c1[nH]c(=O)n(COCCO)cc1Br | inactive
21 | O=c1[nH]c(=O)n(COCCO)cc1[N+](=O)[O-] | inactive

test system: Mycobacterium tuberculosis; experiment: Antimycobacterial activity against Mycobacterium tuberculosis H37Ra at 50 ug/mL after 24 to 48 hrs by MABA; assay type: functional; conditions: not given
In short: (§1)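 Compounds in DMSO (100× highest final concentration), diluted in 7H9GC; tested at 100, 50, 10 and 1 µg/mL in triplicate, three experiments. Frozen inoculum diluted in 7H9GC. Read visually and spectrophotometrically. […], mean given. Visual MIC = lowest concentration preventing blue-to-pink change.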

Row | SMILES | inhibition at 50 µg/mL [%]
22 | [N-]=[N+]=NC(CBr)c1cn(COCCO)c(=O)[nH]c1=O (stereo not drawn) | 100

test system: Mycobacterium tuberculosis; experiment: Antimycobacterial activity against Mycobacterium tuberculosis H37Ra by MABA; assay type: functional; parameters: concentration or dose not given beside the values; conditions: not given; in short: as §1

Row | SMILES | Inhibition [%]
23 | Cc1cn(COCCO)c(=O)[nH]c1=O | 0
24 | CCCCCCCCCCC#Cc1cn(COCCO)c(=O)n(C#CCCCCCCCCCC)c1=O | 0
25 | O=c1[nH]c(=O)n(COCCO)cc1F | 0
26 | O=c1[nH]c(=O)n(COCCO)cc1I | 0
27 | O=c1ccn(COCCO)c(=O)[nH]1 | 0
28 | O=c1[nH]c(=O)n(COC(CO)CO)cc1I [IODACYCLUR] | 0
29 | [N-]=[N+]=NC(CCl)c1cn(COC(CO)CO)c(=O)[nH]c1=O (stereo not drawn) | 0
30 | O=c1[nH]c(=O)n(COCCO)cc1Br | 0
31 | O=c1[nH]c(=O)n(COCCO)cc1[N+](=O)[O-] | 0

test system: Mycobacterium tuberculosis; experiment: Antimycobacterial activity against Mycobacterium tuberculosis H37Ra at 100 ug/mL after 24 to 48 hrs by MABA; assay type: functional; conditions: not given; in short: as §1

Row | SMILES | inhibition at 100 µg/mL [%]
32 | [N-]=[N+]=NC(CBr)c1cn(COCCO)c(=O)[nH]c1=O (stereo not drawn) | 100

test system: Staphylococcus epidermidis; experiment: Antibacterial activity against Staphylococcus epidermidis up to 100 ug/ml after 16 to 20 hrs by broth microdilution method; assay type: functional, organism-based; conditions: not given

Row | SMILES | Activity
33 | [N-]=[N+]=NC(CBr)c1cn(COCCO)c(=O)[nH]c1=O (stereo not drawn) | inactive
34 | Cc1cn(COCCO)c(=O)[nH]c1=O | inactive
35 | CCCCCCCCCCC#Cc1cn(COCCO)c(=O)n(C#CCCCCCCCCCC)c1=O | inactive
36 | O=c1[nH]c(=O)n(COCCO)cc1F | inactive
37 | O=c1[nH]c(=O)n(COCCO)cc1I | inactive
38 | O=c1ccn(COCCO)c(=O)[nH]1 | inactive
39 | O=c1[nH]c(=O)n(COC(CO)CO)cc1I [IODACYCLUR] | inactive
40 | [N-]=[N+]=NC(CCl)c1cn(COC(CO)CO)c(=O)[nH]c1=O (stereo not drawn) | inactive
41 | O=c1[nH]c(=O)n(COCCO)cc1Br | inactive
42 | O=c1[nH]c(=O)n(COCCO)cc1[N+](=O)[O-] | inactive

test system: Mycobacterium avium; experiment: Antimycobacterial activity against Mycobacterium avium ATCC 25291; assay type: functional; parameters: concentration or dose not given beside the values; conditions: not given; in short: as §1

Row | SMILES | Inhibition [%]
43 | Cc1cn(COCCO)c(=O)[nH]c1=O | 0
44 | CCCCCCCCCCC#Cc1cn(COCCO)c(=O)n(C#CCCCCCCCCCC)c1=O | 0
45 | O=c1[nH]c(=O)n(COCCO)cc1F | 0
46 | O=c1[nH]c(=O)n(COCCO)cc1I | 0
47 | O=c1ccn(COCCO)c(=O)[nH]1 | 0
48 | O=c1[nH]c(=O)n(COC(CO)CO)cc1I [IODACYCLUR] | 0
49 | [N-]=[N+]=NC(CCl)c1cn(COC(CO)CO)c(=O)[nH]c1=O (stereo not drawn) | 0
50 | O=c1[nH]c(=O)n(COCCO)cc1Br | 0
51 | O=c1[nH]c(=O)n(COCCO)cc1[N+](=O)[O-] | 0

test system: Mycobacterium avium; experiment: Antimycobacterial activity against Mycobacterium avium ATCC 25291 at 50 ug/mL after 24 to 48 hrs by MABA; assay type: functional; conditions: not given; in short: as §1

Row | SMILES | inhibition at 50 µg/mL [%]
52 | [N-]=[N+]=NC(CBr)c1cn(COCCO)c(=O)[nH]c1=O (stereo not drawn) | 100

test system: Mycobacterium tuberculosis; experiment: Antimycobacterial activity against Mycobacterium tuberculosis H37Ra at 10 ug/mL after 24 to 48 hrs by MABA; assay type: functional; conditions: not given; in short: as §1

Row | SMILES | inhibition at 10 µg/mL [%]
53 | [N-]=[N+]=NC(CBr)c1cn(COCCO)c(=O)[nH]c1=O (stereo not drawn) | 50

test system: Proteus vulgaris; experiment: Antibacterial activity against Proteus vulgaris up to 100 ug/ml after 16 to 20 hrs by broth microdilution method; assay type: functional, organism-based; conditions: not given

Row | SMILES | Activity
54 | [N-]=[N+]=NC(CBr)c1cn(COCCO)c(=O)[nH]c1=O (stereo not drawn) | inactive
55 | Cc1cn(COCCO)c(=O)[nH]c1=O | inactive
56 | CCCCCCCCCCC#Cc1cn(COCCO)c(=O)n(C#CCCCCCCCCCC)c1=O | inactive
57 | O=c1[nH]c(=O)n(COCCO)cc1F | inactive
58 | O=c1[nH]c(=O)n(COCCO)cc1I | inactive
59 | O=c1ccn(COCCO)c(=O)[nH]1 | inactive
60 | O=c1[nH]c(=O)n(COC(CO)CO)cc1I [IODACYCLUR] | inactive
61 | [N-]=[N+]=NC(CCl)c1cn(COC(CO)CO)c(=O)[nH]c1=O (stereo not drawn) | inactive
62 | O=c1[nH]c(=O)n(COCCO)cc1Br | inactive
63 | O=c1[nH]c(=O)n(COCCO)cc1[N+](=O)[O-] | inactive

test system: Pseudomonas aeruginosa; experiment: Antibacterial activity against Pseudomonas aeruginosa up to 100 ug/ml after 16 to 20 hrs by broth microdilution method; assay type: functional, organism-based; conditions: not given

Row | SMILES | Activity
64 | [N-]=[N+]=NC(CBr)c1cn(COCCO)c(=O)[nH]c1=O (stereo not drawn) | inactive
65 | Cc1cn(COCCO)c(=O)[nH]c1=O | inactive
66 | CCCCCCCCCCC#Cc1cn(COCCO)c(=O)n(C#CCCCCCCCCCC)c1=O | inactive
67 | O=c1[nH]c(=O)n(COCCO)cc1F | inactive
68 | O=c1[nH]c(=O)n(COCCO)cc1I | inactive
69 | O=c1ccn(COCCO)c(=O)[nH]1 | inactive
70 | O=c1[nH]c(=O)n(COC(CO)CO)cc1I [IODACYCLUR] | inactive
71 | [N-]=[N+]=NC(CCl)c1cn(COC(CO)CO)c(=O)[nH]c1=O (stereo not drawn) | inactive
72 | O=c1[nH]c(=O)n(COCCO)cc1Br | inactive
73 | O=c1[nH]c(=O)n(COCCO)cc1[N+](=O)[O-] | inactive

test system: Salmonella typhimurium; experiment: Antibacterial activity against Salmonella Typhimurium up to 100 ug/ml after 16 to 20 hrs by broth microdilution method; assay type: functional, organism-based; conditions: Salmonella enterica subsp. enterica serovar Typhimurium

Row | SMILES | Activity
74 | [N-]=[N+]=NC(CBr)c1cn(COCCO)c(=O)[nH]c1=O (stereo not drawn) | inactive
75 | Cc1cn(COCCO)c(=O)[nH]c1=O | inactive
76 | CCCCCCCCCCC#Cc1cn(COCCO)c(=O)n(C#CCCCCCCCCCC)c1=O | inactive
77 | O=c1[nH]c(=O)n(COCCO)cc1F | inactive
78 | O=c1[nH]c(=O)n(COCCO)cc1I | inactive
79 | O=c1ccn(COCCO)c(=O)[nH]1 | inactive
80 | O=c1[nH]c(=O)n(COC(CO)CO)cc1I [IODACYCLUR] | inactive
81 | [N-]=[N+]=NC(CCl)c1cn(COC(CO)CO)c(=O)[nH]c1=O (stereo not drawn) | inactive
82 | O=c1[nH]c(=O)n(COCCO)cc1Br | inactive
83 | O=c1[nH]c(=O)n(COCCO)cc1[N+](=O)[O-] | inactive

test system: Streptococcus pneumoniae; experiment: Antibacterial activity against Streptococcus pneumoniae up to 100 ug/ml after 16 to 20 hrs by broth microdilution method; assay type: functional, organism-based; conditions: not given

Row | SMILES | Activity
84 | [N-]=[N+]=NC(CBr)c1cn(COCCO)c(=O)[nH]c1=O (stereo not drawn) | inactive
85 | Cc1cn(COCCO)c(=O)[nH]c1=O | inactive
86 | CCCCCCCCCCC#Cc1cn(COCCO)c(=O)n(C#CCCCCCCCCCC)c1=O | inactive
87 | O=c1[nH]c(=O)n(COCCO)cc1F | inactive
88 | O=c1[nH]c(=O)n(COCCO)cc1I | inactive
89 | O=c1ccn(COCCO)c(=O)[nH]1 | inactive
90 | O=c1[nH]c(=O)n(COC(CO)CO)cc1I [IODACYCLUR] | inactive
91 | [N-]=[N+]=NC(CCl)c1cn(COC(CO)CO)c(=O)[nH]c1=O (stereo not drawn) | inactive
92 | O=c1[nH]c(=O)n(COCCO)cc1Br | inactive
93 | O=c1[nH]c(=O)n(COCCO)cc1[N+](=O)[O-] | inactive

test system: Staphylococcus aureus; experiment: Antibacterial activity against Staphylococcus aureus up to 100 ug/ml after 16 to 20 hrs by broth microdilution method; assay type: functional, organism-based; conditions: not given

Row | SMILES | Activity
94 | [N-]=[N+]=NC(CBr)c1cn(COCCO)c(=O)[nH]c1=O (stereo not drawn) | inactive
95 | Cc1cn(COCCO)c(=O)[nH]c1=O | inactive
96 | CCCCCCCCCCC#Cc1cn(COCCO)c(=O)n(C#CCCCCCCCCCC)c1=O | inactive
97 | O=c1[nH]c(=O)n(COCCO)cc1F | inactive
98 | O=c1[nH]c(=O)n(COCCO)cc1I | inactive
99 | O=c1ccn(COCCO)c(=O)[nH]1 | inactive
100 | O=c1[nH]c(=O)n(COC(CO)CO)cc1I [IODACYCLUR] | inactive
101 | [N-]=[N+]=NC(CCl)c1cn(COC(CO)CO)c(=O)[nH]c1=O (stereo not drawn) | inactive
102 | O=c1[nH]c(=O)n(COCCO)cc1Br | inactive
103 | O=c1[nH]c(=O)n(COCCO)cc1[N+](=O)[O-] | inactive

test system: Bacillus subtilis; experiment: Antibacterial activity against Bacillus subtilis up to 100 ug/ml after 16 to 20 hrs by broth microdilution method; assay type: functional, organism-based; conditions: not given

Row | SMILES | Activity
104 | [N-]=[N+]=NC(CBr)c1cn(COCCO)c(=O)[nH]c1=O (stereo not drawn) | inactive
105 | Cc1cn(COCCO)c(=O)[nH]c1=O | inactive
106 | CCCCCCCCCCC#Cc1cn(COCCO)c(=O)n(C#CCCCCCCCCCC)c1=O | inactive
107 | O=c1[nH]c(=O)n(COCCO)cc1F | inactive
108 | O=c1[nH]c(=O)n(COCCO)cc1I | inactive
109 | O=c1ccn(COCCO)c(=O)[nH]1 | inactive
110 | O=c1[nH]c(=O)n(COC(CO)CO)cc1I [IODACYCLUR] | inactive
111 | [N-]=[N+]=NC(CCl)c1cn(COC(CO)CO)c(=O)[nH]c1=O (stereo not drawn) | inactive
112 | O=c1[nH]c(=O)n(COCCO)cc1Br | inactive
113 | O=c1[nH]c(=O)n(COCCO)cc1[N+](=O)[O-] | inactive
